From publication PMC7581536 (Journal of pharmaceutical and biomedical analysis, 2020)

Key:
KDMs = details: ref [18]–[19]; cited from earlier work
HIV-1 = details: T cell lines, via inhibition of SHMT2; ref [23]; cited from earlier work
[1] = Non-specific binding to plastic centrifuge tubes; format: physicochemical; details: neat solution, water as matrix
[2] = Pharmacokinetic study of JIB-04 in rats after i.v. and oral administration; format: in vivo, rat
How it was run: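 Male adult SD rats with jugular vein cannulas. IV: single 5 mg/kg via jugular vein (n=5) as aqueous suspension in 12.5% cremophor EL/12.5% DMSO; blood at 2 min–24 h. Oral: single 15 mg/kg (n=6); blood at 5 min–24 h. Heparinised plasma (4000 rpm, 15 min) held at −80°C. 20 µL plasma precipitated with ACN (5 ng/mL IS, 0.1% acetic acid); UHPLC-MS/MS MRM; non-compartmental analysis per rat.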

KDM5A = details: secondary targets KDM4D/4B/4A/6B/4C; ref [18], [20]–[21]; cited from earlier work
[3] = Stability of stock solutions; format: physicochemical; details: stock solution (DMSO/ACN or ACN), 6 months at −20°C
How it was run: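 Test compound stock at 2 mg/mL: 10 mg dissolved in 0.5 mL DMSO, then diluted with ACN. Internal standard stock at 100 µg/mL in ACN. Both kept at −20°C for 6 months.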

[4] = Stability of JIB-04 in rat plasma; format: in vitro ADME; details: for RE (deviation from nominal concentration) / Calculated Concentration Mean ± SD: rat plasma; for Calculated Concentration Mean ± SD: n=6
How it was run: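 Blank rat plasma spiked to 0.5, 1, 50 and 800 ng/mL, six replicates per condition. Held 18 h on bench at room temperature, 24 h in auto-sampler tray, or 3 months at −80°C. Freeze-thaw: three cycles of 2–3 h room-temperature thaw and 12–24 h at −80°C. Quantified against a same-day calibration curve; accuracy as RE%, precision as CV%.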

[5] = rats, oral 15 mg/kg, n=6, NCA (apparent)
[6] = auto-sampler (10 °C 24hr), nominal 0.5 ng/mL
[7] = auto-sampler (10 °C 24hr), nominal 1 ng/mL
[8] = auto-sampler (10 °C 24hr), nominal 50 ng/mL
[9] = auto-sampler (10 °C 24hr), nominal 800 ng/mL
[10] = bench top (18hr, RT), nominal 0.5 ng/mL
[11] = bench top (18hr, RT), nominal 1 ng/mL
[12] = bench top (18hr, RT), nominal 50 ng/mL
[13] = bench top (18hr, RT), nominal 800 ng/mL
[14] = long-term (−80 °C, 3 months), nominal 0.5 ng/mL
[15] = long-term (−80 °C, 3 months), nominal 1 ng/mL
[16] = long-term (−80 °C, 3 months), nominal 50 ng/mL
[17] = long-term (−80 °C, 3 months), nominal 800 ng/mL

Clc1ccc(NN=C(c2ccccc2)c2ccccn2)nc1 (single isomer, unassigned) [Z-isomer]
activity against KDMs (KDMs): inactive

Clc1ccc(N/N=C(\c2ccccc2)c2ccccn2)nc1 [JIB-04]
block of HIV-1 Tat expression, transactivation, and virus replication (HIV-1): potently and selectively blocks | non-specific binding to plastic centrifuge tubes [1]: strongly binding | concentrations in pharmacokinetic samples ([2]; rat plasma, i.v. and oral samples): 2 to 6000 ng/mL | plasma concentration ([2]; rats, i.v. 5 mg/kg, after 24 h): 3.0 ± 1.0 ng/mL | plasma concentration ([2]; rats, i.v. 5 mg/kg, at 2 min): 5270 ± 527.2 ng/mL | AUC 0→24 ([2]; rats, i.v. 5 mg/kg, n=5, NCA): 3661.6 ± 371.4 ng·h/mL | AUC 0→inf ([2]; rats, i.v. 5 mg/kg, n=5, NCA): 3678.2 ± 369.0 ng·h/mL | CL ([2]; rats, i.v. 5 mg/kg, n=5, NCA): 22.845 ± 2.362 mL/min/kg | Half-life ([2]; rats, i.v. 5 mg/kg, n=5, NCA): 3.70 ± 0.5 h | MRT ([2]; rats, i.v. 5 mg/kg, n=5, NCA): 2.6 ± 0.3 h | Vd ([2]; rats, i.v. 5 mg/kg, n=5, NCA): 7.3576 ± 1.5306 L/kg | E/Z ratio in plasma ([2]; rats, i.v. samples, 5 min): 72 | E/Z ratio in plasma ([2]; rats, i.v. samples, 2 h): 27 | E/Z ratio in plasma ([2]; rats, i.v. samples, 24 h): 0.6 | time to reach Cmax (range among subjects) ([2]; rats, oral 15 mg/kg): 0.5 ~ 4 h | oral bioavailability (F) ([2]; rats, oral 15 mg/kg vs i.v. 5 mg/kg): 44.4% | AUC 0→24 ([2]; rats, oral 15 mg/kg, n=6, NCA): 4880.8 ± 1015.3 ng·h/mL | AUC 0→inf ([2]; rats, oral 15 mg/kg, n=6, NCA): 4904.7 ± 1019.7 ng·h/mL | Cmax ([2]; rats, oral 15 mg/kg, n=6, NCA): 812.7 ± 201.2 ng/mL | Half-life ([2]; rats, oral 15 mg/kg, n=6, NCA): 3.2 ± 0.2 h | MRT ([2]; rats, oral 15 mg/kg, n=6, NCA): 4.4 ± 0.3 h | Tmax ([2]; rats, oral 15 mg/kg, n=6, NCA): 1.5 ± 1.4 h | CL [2, 5]: 53.903 ± 1.27 mL/min/kg | Vd [2, 5]: 14.9234 ± 3.6699 L/kg | plasma concentration ([2]; rats, oral 15 mg/kg, within 5 min): 122.9 ± 51.0 ng/mL | E/Z ratio in plasma ([2]; rats, oral samples, 5 min): 40 | E/Z ratio in plasma ([2]; rats, oral samples, 2 h): 9 | E/Z ratio in plasma ([2]; rats, oral samples, 24 h): 2.3 | inhibitory activity against KDM5A (KDM5A): maximal inhibitory activity | stability of stock solution [3]: stable | RE (deviation from nominal concentration) [4, 6]: −3.2% | Calculated Concentration Mean ± SD [4, 6]: 0.48 ± 0.01 ng/mL | RE (deviation from nominal concentration) [4, 7]: −3.5% | Calculated Concentration Mean ± SD [4, 7]: 0.97 ± 0.06 ng/mL | RE (deviation from nominal concentration) [4, 8]: −2.7% | Calculated Concentration Mean ± SD [4, 8]: 48.6 ± 3.3 ng/mL | RE (deviation from nominal concentration) [4, 9]: −0.1% | Calculated Concentration Mean ± SD [4, 9]: 799.0 ± 17.5 ng/mL | RE (deviation from nominal concentration) [4, 10]: 1.6% | Calculated Concentration Mean ± SD [4, 10]: 0.51 ± 0.02 ng/mL | RE (deviation from nominal concentration) [4, 11]: −6.9% | Calculated Concentration Mean ± SD [4, 11]: 0.93 ± 0.05 ng/mL | RE (deviation from nominal concentration) [4, 12]: −6.4% | Calculated Concentration Mean ± SD [4, 12]: 46.8 ± 0.7 ng/mL | RE (deviation from nominal concentration) [4, 13]: 2.4% | Calculated Concentration Mean ± SD [4, 13]: 819.0 ± 26.0 ng/mL | RE (deviation from nominal concentration) ([4]; freeze and thaw (−80 °C to RT), nominal 0.5 ng/mL): 1.4% | RE (deviation from nominal concentration) ([4]; freeze and thaw (−80 °C to RT), nominal 1 ng/mL): −0.8% | RE (deviation from nominal concentration) ([4]; freeze and thaw (−80 °C to RT), nominal 50 ng/mL): −2.1% | RE (deviation from nominal concentration) ([4]; freeze and thaw (−80 °C to RT), nominal 800 ng/mL): −0.9% | Calculated Concentration Mean ± SD ([4]; freeze and thaw (−80 °C to RT), three cycles, nominal 0.5 ng/mL): 0.51 ± 0.01 ng/mL | Calculated Concentration Mean ± SD ([4]; freeze and thaw (−80 °C to RT), three cycles, nominal 1 ng/mL): 0.99 ± 0.03 ng/mL | Calculated Concentration Mean ± SD ([4]; freeze and thaw (−80 °C to RT), three cycles, nominal 50 ng/mL): 49.0 ± 1.3 ng/mL | Calculated Concentration Mean ± SD ([4]; freeze and thaw (−80 °C to RT), three cycles, nominal 800 ng/mL): 793.0 ± 16.2 ng/mL | RE (deviation from nominal concentration) [4, 14]: −6.7% | Calculated Concentration Mean ± SD [4, 14]: 0.47 ± 0.02 ng/mL | RE (deviation from nominal concentration) [4, 15]: −6.9% | Calculated Concentration Mean ± SD [4, 15]: 0.93 ± 0.05 ng/mL | RE (deviation from nominal concentration) [4, 16]: −5.6% | Calculated Concentration Mean ± SD [4, 16]: 47.2 ± 1.3 ng/mL | RE (deviation from nominal concentration) [4, 17]: −6.9% | Calculated Concentration Mean ± SD [4, 17]: 745.0 ± 20.8 ng/mL | storage stability of plasma samples ([4]; stored at −80 °C for as long as 3 months): without apparent alteration | degradation in rat plasma ([4]; under the experimental conditions (Table 4)): no significant degradation
